These results are taken from PMC5003678 (European journal of medicinal chemistry, 2016).

Series [1] relates to A549 cells (human non-small cell lung adenocarcinoma). The series is described as follows: DNA survival assay, NQO1-dependency with or without dicoumarol. In kind it is cell-based. Conditions: two hours exposure.
The test system of another series is PC3 cells. The series is described as follows: Annexin V/PI detection of phosphatidylserine externalization. In kind it is cell-based, human. Conditions: 5 μM, 6 h; for phosphatidylserine externalization, pre-treated with NAC: 5 mM NAC pre-exposure (24 h); for phosphatidylserine externalization, co-treated with dicoumarol: dicoumarol 50 μM. The method, boiled down: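 PC3 cells were grown in RPMI 1640 with 10% FBS, 2 mM L-glutamine and penicillin/streptomycin at 37 °C and 5% CO2. They were exposed to 5 μM test compound for 6 h, either after a 24 h pre-exposure to 5 mM N-acetylcysteine or with 50 μM dicoumarol co-treatment. Cells were stained with FITC-Annexin V plus PI and read by flow cytometry, with early apoptosis as FITC only and late as FITC+PI. 10,000 events were counted per experiment, debris excluded, n = 3.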

Series [2] concerns SF295 (human glioblastoma cells). Conditions: read-out: Cytotoxic activity IC50 (95% CI) SF295; 72 h exposure; ref [41]; cited from earlier work.
Series [3] deals with HL-60 (human promyelocytic leukemia cells). Conditions: read-out: Cytotoxic activity IC50 (95% CI) HL-60; 72 h exposure; ref [41]; cited from earlier work.
In series [4] the test system is six cancer cell lines (HL-60, HCT-116, PC3, SF295, MDA-MB-435, OVCAR-8). The series is described as follows: MTT cytotoxicity assay, cancer cell lines overall. Conditions: classified by IC50. Type of series: cell-based, human. (Tetrazolium assays rely on reduction of a dye to a coloured formazan, in cell work by metabolically active cells.)
The test system of a further series is intracellular ROS. The series is described as follows: Generation of intracellular ROS. In kind it is cell-based.

Take `CC1(C)OC2=C(C(=O)C(=O)c3ccccc32)C1n1cc(C[Se]c2ccccc2)nn1` (stereo not drawn) [Compound 22, 2,2-dimethyl-3-(4-((phenylselanyl)methyl)-1H-1,2,3-triazol-1-yl)-2,3-dihydronaphtho[1,2-b]furan-4,5-dione]: the “NQO1 Specific” value in series [1] is given as “NQO1-dependent”. Moreover, in the series on PC3 cells, the phosphatidylserine externalization result is given as “significant increase”; the “phosphatidylserine externalization, pre-treated with NAC” value is “not observed”; the “phosphatidylserine externalization, co-treated with dicoumarol” value was “not observed”.

By IC50 is commonly meant the point on the concentration scale where inhibition reaches its midpoint. On to `CC1(C)OC2=C(C(=O)C(=O)c3ccccc32)C(N=[N+]=[N-])[C@@H]1Br` (stereo partly drawn) [Compound 9], for which the IC50 in series [2] is 1930 nM; in series [3] it was 1430 nM.

For `CC1(C)OC2=C(C(=O)C(=O)c3ccccc32)C1Nc1cccc(-c2cn(C[Se]c3ccccc3)nn2)c1` (stereo not drawn) [Compound 21, 2,2-dimethyl-3-((3-(1-((phenylselanyl)methyl)-1H-1,2,3-triazol-4-yl)phenyl)amino)-2,3-dihydronaphtho[1,2-b]furan-4,5-dione], in series [1], the “NQO1 Specific” value is listed as “NQO1-dependent”. Besides, the “activity classification against cancer cell lines” value (“activity classification” below) in series [4] is “highly active (highly active (IC50 < 2 μM))”. For the same compound, the “generation of intracellular ROS, pre-exposed with NAC” value in the series with intracellular ROS (cultures pre-exposed with NAC) is given as “not able to generate ROS”. The “generation of intracellular ROS” value in the series with intracellular ROS (short exposure (1 h)) is “led to the generation of intracellular ROS”. In the series with PC3 cells, the phosphatidylserine externalization result is listed as “significant increase”; the “phosphatidylserine externalization, pre-treated with NAC” value was “not observed”; the “phosphatidylserine externalization, co-treated with dicoumarol” value is “not observed”.

Regarding `C#Cc1cccc(NC2CC(C)(C)OC3=C2C(=O)c2ccccc2C3=O)c1` (stereo not drawn) [Compound 4, 4-((3-ethynylphenyl)amino)-2,2-dimethyl-3,4-dihydro-2H-benzo[g]chromene-5,10-dione], the “activity classification” value in series [4] is “non-active”.

Turning to `O=C1C(=O)c2ccccc2C2=C1CC(Cn1cc(C[Se]c3ccccc3)nn1)O2` (stereo not drawn) [Compound 26, 2-((4-((phenylselanyl)methyl)-1H-1,2,3-triazol-1-yl)methyl)-2,3-dihydronaphtho[1,2-b]furan-4,5-dione], in series [4], the “activity classification” value is given as “highly active (highly active (IC50 < 2 μM))”.
